Experiment [1] relates to Hepatocyte growth factor receptor (Homo sapiens), P08581 [M1250T]. The experiment can be described thus: Inhibition of MET M1250T mutant at 1 uM.
Experiment [2] addresses Serine/threonine-protein kinase 10 (Homo sapiens) (UniProt O94804). The experiment can be described thus: Inhibition of LOK at 1 uM. The method, boiled down: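 Single-concentration screen on the Ambit KINOMEscan platform, run against a panel of 250–400 kinases. Per-kinase inhibition was also summarized as S(90), the fraction of kinases inhibited by more than 90%.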
Experiment [3] addresses Death-associated protein kinase 2 (Homo sapiens) (UniProt Q9UIK4). The experiment can be described thus: Inhibition of DAPK2 at 1 uM. Summed up:
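Single-concentration screen using Ambit Bioscience KINOMEscan technology across a panel of 250–400 kinases. Per-kinase inhibition from this screen was summarized as S(90), the fraction of kinases inhibited by more than 90%.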

Experiment [4] concerns the target T1, Mitogen-activated protein kinase kinase kinase 19 (Homo sapiens) (UniProt Q56UN5).
T1 sequence (whole entry): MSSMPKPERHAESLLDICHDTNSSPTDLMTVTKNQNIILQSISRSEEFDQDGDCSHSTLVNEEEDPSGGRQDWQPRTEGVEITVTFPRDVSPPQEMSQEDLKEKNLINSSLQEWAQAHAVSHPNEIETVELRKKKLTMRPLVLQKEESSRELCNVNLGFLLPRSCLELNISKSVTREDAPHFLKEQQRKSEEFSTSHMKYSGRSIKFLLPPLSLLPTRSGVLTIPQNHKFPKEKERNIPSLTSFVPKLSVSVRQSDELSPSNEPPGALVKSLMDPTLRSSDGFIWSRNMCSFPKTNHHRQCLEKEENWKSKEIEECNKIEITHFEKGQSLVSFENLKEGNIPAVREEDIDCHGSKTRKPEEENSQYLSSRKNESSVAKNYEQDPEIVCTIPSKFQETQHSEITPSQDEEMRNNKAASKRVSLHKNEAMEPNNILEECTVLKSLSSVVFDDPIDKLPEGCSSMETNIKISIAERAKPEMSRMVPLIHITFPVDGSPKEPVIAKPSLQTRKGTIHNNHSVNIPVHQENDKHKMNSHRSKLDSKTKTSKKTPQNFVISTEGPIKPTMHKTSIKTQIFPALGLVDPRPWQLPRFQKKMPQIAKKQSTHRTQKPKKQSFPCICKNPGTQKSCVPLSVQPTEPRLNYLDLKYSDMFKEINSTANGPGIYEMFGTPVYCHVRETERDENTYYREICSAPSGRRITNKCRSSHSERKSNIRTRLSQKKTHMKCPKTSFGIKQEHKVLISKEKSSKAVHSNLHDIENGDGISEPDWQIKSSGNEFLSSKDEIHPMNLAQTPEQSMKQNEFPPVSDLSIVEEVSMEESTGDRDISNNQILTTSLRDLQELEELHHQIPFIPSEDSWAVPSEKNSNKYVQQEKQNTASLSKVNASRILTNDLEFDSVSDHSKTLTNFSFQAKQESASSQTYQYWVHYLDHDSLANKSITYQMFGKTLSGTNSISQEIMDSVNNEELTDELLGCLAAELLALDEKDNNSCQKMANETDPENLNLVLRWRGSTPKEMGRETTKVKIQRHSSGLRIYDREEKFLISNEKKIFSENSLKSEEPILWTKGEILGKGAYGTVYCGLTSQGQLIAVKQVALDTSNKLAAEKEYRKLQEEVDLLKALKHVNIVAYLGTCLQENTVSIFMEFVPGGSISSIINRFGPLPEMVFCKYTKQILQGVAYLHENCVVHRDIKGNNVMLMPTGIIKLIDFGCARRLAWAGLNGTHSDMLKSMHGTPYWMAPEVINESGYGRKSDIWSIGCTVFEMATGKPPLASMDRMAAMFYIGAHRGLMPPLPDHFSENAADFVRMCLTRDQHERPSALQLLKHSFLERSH
The experiment can be described thus: Inhibition of YSK4 at 1 uM.

The target of experiment [5] is T2, Dual specificity mitogen-activated protein kinase kinase 4 (Homo sapiens) (UniProt P45985).
T2 sequence (whole entry): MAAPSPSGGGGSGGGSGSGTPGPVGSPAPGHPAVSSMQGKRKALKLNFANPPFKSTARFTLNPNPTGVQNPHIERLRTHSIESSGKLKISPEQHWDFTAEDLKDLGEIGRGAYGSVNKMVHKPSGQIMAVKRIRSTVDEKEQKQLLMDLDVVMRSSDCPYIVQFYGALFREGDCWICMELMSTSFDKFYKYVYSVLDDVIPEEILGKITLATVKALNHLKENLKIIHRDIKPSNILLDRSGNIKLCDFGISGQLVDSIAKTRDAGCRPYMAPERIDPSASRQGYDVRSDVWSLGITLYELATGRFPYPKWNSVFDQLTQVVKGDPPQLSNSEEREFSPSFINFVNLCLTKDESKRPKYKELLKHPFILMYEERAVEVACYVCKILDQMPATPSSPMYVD
The experiment can be described thus: Inhibition of MEK4 at 1 uM.

Experiment [6] concerns the target Calcium/calmodulin-dependent protein kinase kinase 1 (Homo sapiens) (UniProt Q8N5S9). The experiment can be described thus: Inhibition of CAMKK1 at 1 uM. Summed up:
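Ambit KINOMEscan screen at a single concentration across a 250–400 kinase panel, recorded as percent inhibition. Selectivity was expressed as S(90), the fraction of kinases inhibited >90%.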

Experiment [7] has as its target Tyrosine-protein kinase Srms (Homo sapiens) (UniProt Q9H3Y6). The experiment can be described thus: Inhibition of SRMS at 1 uM.
Experiment [8] concerns the target cAMP-dependent protein kinase catalytic subunit alpha (Homo sapiens) (UniProt P17612). The experiment can be described thus: Inhibition of PKAC-alpha at 1 uM.
Experiment [9] deals with Serine/threonine-protein kinase PAK 3 (Homo sapiens) (UniProt O75914). The experiment can be described thus: Inhibition of PAK3 at 1 uM.
Chain of Serine/threonine-protein kinase PAK 3 (Homo sapiens) (O75914 whole entry, looked up): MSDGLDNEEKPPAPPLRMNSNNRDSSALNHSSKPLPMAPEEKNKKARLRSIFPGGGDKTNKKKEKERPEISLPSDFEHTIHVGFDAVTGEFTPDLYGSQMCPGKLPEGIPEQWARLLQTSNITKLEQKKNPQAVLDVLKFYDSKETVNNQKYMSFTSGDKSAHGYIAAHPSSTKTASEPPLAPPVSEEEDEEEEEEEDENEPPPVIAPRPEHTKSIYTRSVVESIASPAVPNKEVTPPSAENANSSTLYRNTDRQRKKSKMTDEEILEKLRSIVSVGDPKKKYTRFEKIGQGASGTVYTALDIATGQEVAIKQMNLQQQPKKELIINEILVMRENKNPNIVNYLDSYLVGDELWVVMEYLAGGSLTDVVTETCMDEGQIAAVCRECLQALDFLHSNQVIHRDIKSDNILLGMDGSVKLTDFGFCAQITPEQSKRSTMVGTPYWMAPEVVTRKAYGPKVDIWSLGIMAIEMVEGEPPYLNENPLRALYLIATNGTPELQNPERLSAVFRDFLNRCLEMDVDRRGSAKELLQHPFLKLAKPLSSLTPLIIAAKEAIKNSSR
Experiment [10] has as its target cAMP-dependent protein kinase catalytic subunit beta (Homo sapiens) (UniProt P22694). The experiment can be described thus: Inhibition of PKAC-beta at 1 uM.

Chain of Death-associated protein kinase 2 (Homo sapiens) (Q9UIK4 whole entry, looked up): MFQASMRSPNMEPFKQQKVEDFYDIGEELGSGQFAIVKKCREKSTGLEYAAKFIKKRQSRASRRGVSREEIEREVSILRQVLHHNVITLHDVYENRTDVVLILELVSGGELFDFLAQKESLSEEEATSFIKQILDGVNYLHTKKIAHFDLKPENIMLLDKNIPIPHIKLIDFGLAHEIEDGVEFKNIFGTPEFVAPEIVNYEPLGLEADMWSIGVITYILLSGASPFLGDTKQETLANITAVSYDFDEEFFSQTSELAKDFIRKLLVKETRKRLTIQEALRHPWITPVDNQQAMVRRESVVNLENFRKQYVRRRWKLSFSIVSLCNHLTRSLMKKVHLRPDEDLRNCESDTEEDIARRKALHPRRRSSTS
Chain of Serine/threonine-protein kinase 10 (Homo sapiens) (O94804 whole entry, looked up): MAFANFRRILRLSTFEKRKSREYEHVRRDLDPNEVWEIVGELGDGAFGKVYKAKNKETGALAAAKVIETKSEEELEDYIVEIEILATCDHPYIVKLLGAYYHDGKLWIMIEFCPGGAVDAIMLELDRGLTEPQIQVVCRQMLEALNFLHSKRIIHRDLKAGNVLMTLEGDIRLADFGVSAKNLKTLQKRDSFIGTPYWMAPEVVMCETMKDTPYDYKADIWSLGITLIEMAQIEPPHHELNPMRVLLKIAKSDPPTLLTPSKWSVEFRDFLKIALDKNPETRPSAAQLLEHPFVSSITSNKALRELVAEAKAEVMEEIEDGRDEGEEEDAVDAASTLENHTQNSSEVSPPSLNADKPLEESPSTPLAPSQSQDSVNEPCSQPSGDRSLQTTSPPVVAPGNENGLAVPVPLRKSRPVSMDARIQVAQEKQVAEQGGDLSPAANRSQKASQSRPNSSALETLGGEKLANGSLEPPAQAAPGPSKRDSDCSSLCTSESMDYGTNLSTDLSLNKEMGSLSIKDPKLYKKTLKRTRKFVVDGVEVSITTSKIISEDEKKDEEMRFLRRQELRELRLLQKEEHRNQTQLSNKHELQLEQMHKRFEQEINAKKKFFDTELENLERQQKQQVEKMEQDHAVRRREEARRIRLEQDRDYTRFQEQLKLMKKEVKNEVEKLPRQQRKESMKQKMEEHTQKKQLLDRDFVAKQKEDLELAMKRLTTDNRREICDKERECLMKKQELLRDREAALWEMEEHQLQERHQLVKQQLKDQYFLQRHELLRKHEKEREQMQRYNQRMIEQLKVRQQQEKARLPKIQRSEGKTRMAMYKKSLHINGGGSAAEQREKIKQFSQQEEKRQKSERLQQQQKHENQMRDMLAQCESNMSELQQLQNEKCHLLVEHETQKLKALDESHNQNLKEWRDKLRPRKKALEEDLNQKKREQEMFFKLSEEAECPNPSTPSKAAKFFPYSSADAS
Chain of Calcium/calmodulin-dependent protein kinase kinase 1 (Homo sapiens) (Q8N5S9 whole entry, looked up): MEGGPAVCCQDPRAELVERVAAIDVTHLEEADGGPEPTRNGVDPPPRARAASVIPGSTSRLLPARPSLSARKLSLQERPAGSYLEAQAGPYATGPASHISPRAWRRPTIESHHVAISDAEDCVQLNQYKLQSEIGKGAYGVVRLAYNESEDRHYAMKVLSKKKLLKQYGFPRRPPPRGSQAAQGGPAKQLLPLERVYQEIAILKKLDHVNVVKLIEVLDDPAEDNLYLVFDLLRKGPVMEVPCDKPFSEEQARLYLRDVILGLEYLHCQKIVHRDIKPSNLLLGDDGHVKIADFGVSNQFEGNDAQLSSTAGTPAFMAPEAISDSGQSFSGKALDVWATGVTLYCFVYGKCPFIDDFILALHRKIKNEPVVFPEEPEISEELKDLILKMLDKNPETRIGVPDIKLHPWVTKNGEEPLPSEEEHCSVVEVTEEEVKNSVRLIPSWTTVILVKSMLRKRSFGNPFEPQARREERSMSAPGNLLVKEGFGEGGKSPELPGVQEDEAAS
Chain of Tyrosine-protein kinase Srms (Homo sapiens) (Q9H3Y6 whole entry): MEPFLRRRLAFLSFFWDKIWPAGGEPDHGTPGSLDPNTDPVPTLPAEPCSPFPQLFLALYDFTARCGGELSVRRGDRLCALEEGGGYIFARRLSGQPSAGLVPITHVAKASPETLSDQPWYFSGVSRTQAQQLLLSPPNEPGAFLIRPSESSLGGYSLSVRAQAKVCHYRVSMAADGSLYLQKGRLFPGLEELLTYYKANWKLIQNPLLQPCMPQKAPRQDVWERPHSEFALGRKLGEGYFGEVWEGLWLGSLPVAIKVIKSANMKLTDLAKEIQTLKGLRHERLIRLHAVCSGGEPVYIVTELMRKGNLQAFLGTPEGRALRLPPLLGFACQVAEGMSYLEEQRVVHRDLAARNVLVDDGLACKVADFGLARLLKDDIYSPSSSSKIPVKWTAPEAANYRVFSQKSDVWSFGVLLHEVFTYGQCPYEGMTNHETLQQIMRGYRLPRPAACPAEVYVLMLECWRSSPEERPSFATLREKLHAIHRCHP
Chain of Hepatocyte growth factor receptor (Homo sapiens), P08581 [M1250T] (P08581 whole entry M1250T): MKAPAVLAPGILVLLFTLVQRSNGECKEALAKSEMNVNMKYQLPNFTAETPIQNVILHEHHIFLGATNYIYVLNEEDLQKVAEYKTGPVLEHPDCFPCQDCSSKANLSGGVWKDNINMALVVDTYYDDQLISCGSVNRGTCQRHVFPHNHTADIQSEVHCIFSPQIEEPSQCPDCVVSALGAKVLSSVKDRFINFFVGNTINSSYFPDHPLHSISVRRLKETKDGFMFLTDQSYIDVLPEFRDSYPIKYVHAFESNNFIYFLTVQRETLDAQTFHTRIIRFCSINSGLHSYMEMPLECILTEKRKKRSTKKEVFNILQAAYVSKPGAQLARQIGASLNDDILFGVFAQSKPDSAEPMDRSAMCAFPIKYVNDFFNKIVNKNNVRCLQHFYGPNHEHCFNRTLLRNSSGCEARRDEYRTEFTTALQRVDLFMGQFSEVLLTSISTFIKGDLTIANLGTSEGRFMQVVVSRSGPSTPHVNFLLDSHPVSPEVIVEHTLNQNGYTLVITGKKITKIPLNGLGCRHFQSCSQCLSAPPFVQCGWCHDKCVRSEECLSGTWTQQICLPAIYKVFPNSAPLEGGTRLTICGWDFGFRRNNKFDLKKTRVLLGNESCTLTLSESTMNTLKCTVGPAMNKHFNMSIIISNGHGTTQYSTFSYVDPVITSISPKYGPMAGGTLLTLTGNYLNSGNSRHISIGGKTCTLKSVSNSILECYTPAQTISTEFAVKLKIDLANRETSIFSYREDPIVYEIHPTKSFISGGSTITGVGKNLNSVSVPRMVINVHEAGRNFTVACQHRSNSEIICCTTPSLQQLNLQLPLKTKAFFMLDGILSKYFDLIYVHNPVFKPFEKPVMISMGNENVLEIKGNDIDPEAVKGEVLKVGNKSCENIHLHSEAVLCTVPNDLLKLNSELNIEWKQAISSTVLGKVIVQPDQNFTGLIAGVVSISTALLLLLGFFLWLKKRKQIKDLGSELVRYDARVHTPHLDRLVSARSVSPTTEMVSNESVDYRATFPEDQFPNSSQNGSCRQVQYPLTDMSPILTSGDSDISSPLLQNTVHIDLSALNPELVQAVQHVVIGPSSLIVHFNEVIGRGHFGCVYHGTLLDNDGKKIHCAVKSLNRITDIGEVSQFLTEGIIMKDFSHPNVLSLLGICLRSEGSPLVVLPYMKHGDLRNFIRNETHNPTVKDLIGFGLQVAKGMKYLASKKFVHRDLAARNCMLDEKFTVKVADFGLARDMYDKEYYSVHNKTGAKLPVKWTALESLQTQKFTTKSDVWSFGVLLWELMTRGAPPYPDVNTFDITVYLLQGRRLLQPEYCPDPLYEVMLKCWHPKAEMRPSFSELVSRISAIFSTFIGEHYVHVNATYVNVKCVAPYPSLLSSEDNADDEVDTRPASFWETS

Usually inhibition stands for the change of the read-out against control, counted positive when it falls. As to `FC(F)(F)c1ccc(Cl)cc1CN1CCNc2ncc(-c3ccnc(N4CCNCC4)c3)cc21`, the inhibition was 86% in experiment [1]; 66% in experiment [2]; < 50% in experiment [3]; < 50% in experiment [4]; < 50% in [5]; < 50% in experiment [6]. Moreover, the inhibition in experiment [7], in experiment [8], in experiment [9] and in [10] was < 50% throughout.

For the compound `CN1CCN(c2ccc(-c3cnc4c(c3)N(Cc3cc(Cl)ccc3Cl)CCN4)cn2)CC1`, the inhibition in [1], in experiment [2], in experiment [3], in [4], in experiment [5] and in experiment [6] was < 50% in each case. Also, the inhibition in [7], in experiment [8], in experiment [9] and in experiment [10] was < 50% each time.

On to `COC1CCN(C(=O)c2ccc(-c3cnc4c(c3)N(Cc3cc(Cl)ccc3C(F)(F)F)CCN4)cc2)CC1`, for which the inhibition in experiment [2], in experiment [3], in [6], in experiment [7], in [8] and in experiment [9] was < 50% in each case. Also, in [10], the inhibition was < 50%.

Regarding `O=C(c1ccc(-c2cnc3c(c2)N(Cc2cc(Cl)ccc2C(F)(F)F)CCN3)cc1)N1CCCCC1`, the inhibition in experiment [2], in [3], in experiment [6], in experiment [8], in experiment [9] and in experiment [10] was < 50% in each case.

Take `O=C(O)c1ccc(-c2cnc3c(c2)N(Cc2cc(Cl)ccc2C(F)(F)F)CCN3)cc1`: the inhibition in [2], in [3], in experiment [6], in experiment [8], in experiment [9] and in experiment [10] was < 50% each time.

Turning to `CN1CCN(c2ccc(-c3cnc4c(c3)N(Cc3cc(F)ccc3F)CCN4)cn2)CC1`, the inhibition in experiment [1], in experiment [2], in experiment [3], in experiment [4], in [5] and in experiment [6] was < 50% throughout. The inhibition in experiment [7], in experiment [8], in experiment [9] and in experiment [10] was < 50% each time.

Take `O=C(c1ccc(-c2cnc3c(c2)N(Cc2cc(Cl)ccc2C(F)(F)F)CCN3)cc1)N1CCC(N2CCCC2)CC1`: the inhibition in experiment [2], in [3], in experiment [6], in experiment [7], in experiment [8] and in experiment [9] was < 50% each time. For the same compound, the inhibition in [10] is < 50%.

As for `CN1CCN(c2ccc(-c3cnc4c(c3)N(Cc3c(F)ccc(F)c3Cl)CCN4)cn2)CC1`, the inhibition was 82% in experiment [1]; < 50% in [2]; < 50% in [3]; < 50% in experiment [4]; < 50% in [5]; < 50% in [6]. The inhibition in [7], in [9] and in [10] was < 50% each time.

In the case of `CC(=O)N1CCN(c2cc(-c3cnc4c(c3)N(Cc3cc(Cl)ccc3C(F)(F)F)CCN4)ccn2)CC1`, the inhibition in experiment [1], in experiment [2], in experiment [3], in experiment [4], in experiment [5] and in experiment [6] was < 50% in each case. Besides, the inhibition in [7], in [8], in [9] and in experiment [10] was < 50% each time.

Take `CN1CCN(c2ccc(-c3cnc4c(c3)N(Cc3cc(Cl)ccc3C(F)(F)F)CCN4)cn2)CC1`: the inhibition in experiment [1], in [2], in experiment [3], in [4], in [5] and in [6] was < 50% in each case. Moreover, the inhibition in experiment [7], in experiment [9] and in experiment [10] was < 50% throughout.

For the origin of these results see ChEMBL document CHEMBL1165965, “Synthesis and structure-activity relationships of 1,2,3,4-tetrahydropyrido[2,3-b]pyrazines as potent and selective inhibitors of the anaplastic lymphoma kinase” (Bioorg Med Chem, 2010).
